Source: the M2OR odorant receptor database

Columns and labels:
Details in all cases: stereoisomer not certain
OR1A1 (Homo sapiens) = target: T1, OR1A1 (Homo sapiens) (UniProt Q9P1Q5)
T1 sequence (whole entry): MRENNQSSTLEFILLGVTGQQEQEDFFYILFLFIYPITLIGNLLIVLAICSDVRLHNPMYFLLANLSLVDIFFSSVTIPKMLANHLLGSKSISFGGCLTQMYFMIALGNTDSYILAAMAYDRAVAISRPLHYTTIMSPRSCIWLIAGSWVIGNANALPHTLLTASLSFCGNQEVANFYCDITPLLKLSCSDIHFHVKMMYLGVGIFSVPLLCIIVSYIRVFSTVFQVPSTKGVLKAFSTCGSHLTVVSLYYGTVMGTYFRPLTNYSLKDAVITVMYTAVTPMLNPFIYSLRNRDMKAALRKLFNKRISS
Summary of the method: (§1)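 Transient luciferase assays in mammalian cell lines were common, though methods varied by source. The values come from published papers and their supplementary material, with extra details from the original authors when needed. Responsive refers to a measured signal the original authors judged statistically different from baseline, and non-responsive (inactive) to the remainder.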

OR13C2 (Homo sapiens) = target: T2, OR13C2 (Homo sapiens) (UniProt Q8NGS9)
T2 sequence (whole entry): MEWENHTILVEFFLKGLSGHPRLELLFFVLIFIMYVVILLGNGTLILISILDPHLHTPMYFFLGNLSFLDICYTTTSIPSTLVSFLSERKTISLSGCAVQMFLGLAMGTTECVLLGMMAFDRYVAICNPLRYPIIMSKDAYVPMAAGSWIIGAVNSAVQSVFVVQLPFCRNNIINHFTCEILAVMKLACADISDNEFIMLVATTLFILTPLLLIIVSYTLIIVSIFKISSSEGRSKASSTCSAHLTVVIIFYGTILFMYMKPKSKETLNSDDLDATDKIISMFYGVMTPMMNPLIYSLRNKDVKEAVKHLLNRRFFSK
Summary of the method: as §1

OR13C3 (Homo sapiens) = target: T3, OR13C3 (Homo sapiens) (UniProt Q8NGS6)
T3 sequence (whole entry): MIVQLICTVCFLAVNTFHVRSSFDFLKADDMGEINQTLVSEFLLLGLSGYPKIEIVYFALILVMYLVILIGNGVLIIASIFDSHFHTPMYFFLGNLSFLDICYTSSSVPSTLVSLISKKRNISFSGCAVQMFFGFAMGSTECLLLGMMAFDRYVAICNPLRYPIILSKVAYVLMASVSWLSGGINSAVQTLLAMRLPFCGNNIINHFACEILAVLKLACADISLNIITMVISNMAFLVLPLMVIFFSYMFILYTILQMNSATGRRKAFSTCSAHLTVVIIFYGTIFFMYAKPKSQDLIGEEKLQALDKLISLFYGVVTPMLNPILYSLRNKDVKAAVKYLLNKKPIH
Summary of the method: as §1

OR13C4 (Homo sapiens) = target: T4, OR13C4 (Homo sapiens) (UniProt Q8NGS5)
T4 sequence (whole entry): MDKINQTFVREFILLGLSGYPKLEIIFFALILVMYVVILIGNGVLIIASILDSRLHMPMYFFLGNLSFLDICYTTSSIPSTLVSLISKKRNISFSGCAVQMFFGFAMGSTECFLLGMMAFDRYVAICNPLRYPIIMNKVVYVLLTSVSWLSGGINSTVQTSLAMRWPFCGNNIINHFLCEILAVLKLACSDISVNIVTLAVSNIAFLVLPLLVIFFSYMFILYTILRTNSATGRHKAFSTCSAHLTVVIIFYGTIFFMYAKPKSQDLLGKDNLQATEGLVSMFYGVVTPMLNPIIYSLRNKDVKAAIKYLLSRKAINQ
Summary of the method: as §1

OR13C5 (Homo sapiens) = target: T5, OR13C5 (Homo sapiens) (UniProt Q8NGS8)
T5 sequence (whole entry): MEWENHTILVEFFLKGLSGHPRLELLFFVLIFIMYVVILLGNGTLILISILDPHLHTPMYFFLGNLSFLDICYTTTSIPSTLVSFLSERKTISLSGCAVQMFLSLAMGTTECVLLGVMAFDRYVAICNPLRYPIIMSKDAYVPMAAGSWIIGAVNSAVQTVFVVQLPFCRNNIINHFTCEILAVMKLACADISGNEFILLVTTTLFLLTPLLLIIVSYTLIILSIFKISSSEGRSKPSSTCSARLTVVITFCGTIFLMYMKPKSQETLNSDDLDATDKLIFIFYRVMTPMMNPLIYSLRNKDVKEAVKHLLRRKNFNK
Summary of the method: as §1

OR13C8 (Homo sapiens) = target: T6, OR13C8 (Homo sapiens) (UniProt Q8NGS7)
T6 sequence (whole entry): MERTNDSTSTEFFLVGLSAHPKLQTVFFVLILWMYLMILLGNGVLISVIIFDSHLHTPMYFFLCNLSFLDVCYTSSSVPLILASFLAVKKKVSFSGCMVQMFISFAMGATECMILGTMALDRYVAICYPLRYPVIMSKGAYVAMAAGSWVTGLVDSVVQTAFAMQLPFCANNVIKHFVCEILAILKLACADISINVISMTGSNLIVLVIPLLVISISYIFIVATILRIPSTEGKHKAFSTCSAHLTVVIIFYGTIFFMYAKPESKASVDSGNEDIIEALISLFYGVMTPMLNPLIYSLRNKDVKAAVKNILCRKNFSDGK
Summary of the method: as §1

OR13C9 (Homo sapiens) = target: T7, OR13C9 (Homo sapiens) (UniProt Q8NGT0)
T7 sequence (whole entry): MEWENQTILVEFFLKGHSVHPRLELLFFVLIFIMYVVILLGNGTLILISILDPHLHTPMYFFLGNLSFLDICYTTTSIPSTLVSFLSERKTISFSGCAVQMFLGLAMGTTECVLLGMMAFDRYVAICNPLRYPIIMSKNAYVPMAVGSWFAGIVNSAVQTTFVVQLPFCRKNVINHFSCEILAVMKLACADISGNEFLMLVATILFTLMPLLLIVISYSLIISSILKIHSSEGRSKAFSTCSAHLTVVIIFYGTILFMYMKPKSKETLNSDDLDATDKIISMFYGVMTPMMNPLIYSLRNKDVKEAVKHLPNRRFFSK
Summary of the method: as §1

OR13D1 (Homo sapiens) = target: T8, OR13D1 (Homo sapiens) (UniProt Q8NGV5)
T8 sequence (whole entry): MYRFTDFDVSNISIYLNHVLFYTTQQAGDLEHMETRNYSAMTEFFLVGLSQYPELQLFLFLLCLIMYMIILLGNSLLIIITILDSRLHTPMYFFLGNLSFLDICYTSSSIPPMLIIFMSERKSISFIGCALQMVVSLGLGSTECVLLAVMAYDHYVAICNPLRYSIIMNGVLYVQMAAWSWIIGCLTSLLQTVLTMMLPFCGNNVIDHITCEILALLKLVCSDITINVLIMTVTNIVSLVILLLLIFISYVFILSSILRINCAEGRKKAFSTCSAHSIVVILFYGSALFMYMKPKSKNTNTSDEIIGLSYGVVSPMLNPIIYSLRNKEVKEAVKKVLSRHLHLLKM
Summary of the method: as §1

OR13F1 (Homo sapiens) = target: T9, OR13F1 (Homo sapiens) (UniProt Q8NGS4)
T9 sequence (whole entry): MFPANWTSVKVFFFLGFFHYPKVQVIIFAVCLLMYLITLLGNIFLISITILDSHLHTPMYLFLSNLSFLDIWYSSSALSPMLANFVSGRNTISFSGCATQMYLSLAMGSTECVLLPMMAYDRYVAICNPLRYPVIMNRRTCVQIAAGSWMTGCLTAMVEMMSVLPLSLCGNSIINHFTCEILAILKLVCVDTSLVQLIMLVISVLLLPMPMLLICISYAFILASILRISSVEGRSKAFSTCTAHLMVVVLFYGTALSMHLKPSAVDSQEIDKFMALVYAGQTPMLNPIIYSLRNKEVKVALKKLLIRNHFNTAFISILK
Summary of the method: as §1

OR13G1 (Homo sapiens) = target: T10, OR13G1 (Homo sapiens) (UniProt Q8NGZ3)
T10 sequence (whole entry): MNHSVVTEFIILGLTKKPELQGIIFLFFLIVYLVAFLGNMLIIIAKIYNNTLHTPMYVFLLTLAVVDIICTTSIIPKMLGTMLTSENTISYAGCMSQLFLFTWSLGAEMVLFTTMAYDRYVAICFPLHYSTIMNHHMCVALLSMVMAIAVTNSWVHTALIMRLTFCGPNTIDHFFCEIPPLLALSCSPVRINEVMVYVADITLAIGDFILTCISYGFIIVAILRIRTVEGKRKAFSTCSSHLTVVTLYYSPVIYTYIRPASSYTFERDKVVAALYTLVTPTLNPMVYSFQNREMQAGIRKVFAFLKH
Summary of the method: as §1

OR13H1 (Homo sapiens) = target: T11, OR13H1 (Homo sapiens) (UniProt Q8NG92)
T11 sequence (whole entry): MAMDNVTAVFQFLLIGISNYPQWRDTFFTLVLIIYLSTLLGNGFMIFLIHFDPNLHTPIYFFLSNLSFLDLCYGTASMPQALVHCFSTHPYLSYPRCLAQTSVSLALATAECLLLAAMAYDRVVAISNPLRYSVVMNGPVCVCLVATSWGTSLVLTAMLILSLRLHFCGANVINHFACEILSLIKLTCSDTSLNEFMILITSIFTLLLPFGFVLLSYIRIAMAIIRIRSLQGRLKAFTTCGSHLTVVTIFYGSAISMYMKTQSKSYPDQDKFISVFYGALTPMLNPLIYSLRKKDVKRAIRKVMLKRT
Summary of the method: as §1

OR13J1 (Homo sapiens) = target: T12, OR13J1 (Homo sapiens) (UniProt Q8NGT2)
T12 sequence (whole entry): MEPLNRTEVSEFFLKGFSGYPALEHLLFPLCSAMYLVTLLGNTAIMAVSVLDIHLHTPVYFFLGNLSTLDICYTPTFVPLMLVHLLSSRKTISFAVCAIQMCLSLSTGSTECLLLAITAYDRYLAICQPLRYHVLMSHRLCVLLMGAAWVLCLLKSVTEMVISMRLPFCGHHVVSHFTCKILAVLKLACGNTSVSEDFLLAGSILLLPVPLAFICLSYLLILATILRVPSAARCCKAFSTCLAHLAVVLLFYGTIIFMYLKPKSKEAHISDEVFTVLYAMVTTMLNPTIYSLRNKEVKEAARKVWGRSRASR
Summary of the method: as §1

OR14A16 (Homo sapiens) = target: T13, OR14A16 (Homo sapiens) (UniProt Q8NHC5)
T13 sequence (whole entry): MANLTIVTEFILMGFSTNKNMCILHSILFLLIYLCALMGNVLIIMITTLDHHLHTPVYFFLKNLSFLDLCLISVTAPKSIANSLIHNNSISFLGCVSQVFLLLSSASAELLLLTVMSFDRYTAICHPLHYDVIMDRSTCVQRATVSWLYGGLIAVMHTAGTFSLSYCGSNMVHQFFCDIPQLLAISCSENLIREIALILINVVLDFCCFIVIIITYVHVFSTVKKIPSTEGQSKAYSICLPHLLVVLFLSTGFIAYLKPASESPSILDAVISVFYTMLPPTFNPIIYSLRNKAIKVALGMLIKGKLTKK
Summary of the method: as §1

OR14A2 (Homo sapiens) = target: T14, OR14A2 (Homo sapiens) (UniProt Q96R54)
T14 sequence (whole entry): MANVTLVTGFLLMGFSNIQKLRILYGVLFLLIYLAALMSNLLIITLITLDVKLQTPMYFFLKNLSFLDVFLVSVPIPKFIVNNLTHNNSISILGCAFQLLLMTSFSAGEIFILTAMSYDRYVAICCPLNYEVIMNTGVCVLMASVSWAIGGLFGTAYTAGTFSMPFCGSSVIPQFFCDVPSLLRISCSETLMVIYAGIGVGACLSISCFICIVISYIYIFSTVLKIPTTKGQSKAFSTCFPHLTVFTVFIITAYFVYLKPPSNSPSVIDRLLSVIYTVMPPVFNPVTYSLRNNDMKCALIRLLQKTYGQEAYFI
Summary of the method: as §1

OR14C36 (Homo sapiens) = target: T15, OR14C36 (Homo sapiens) (UniProt Q8NHC7)
T15 sequence (whole entry): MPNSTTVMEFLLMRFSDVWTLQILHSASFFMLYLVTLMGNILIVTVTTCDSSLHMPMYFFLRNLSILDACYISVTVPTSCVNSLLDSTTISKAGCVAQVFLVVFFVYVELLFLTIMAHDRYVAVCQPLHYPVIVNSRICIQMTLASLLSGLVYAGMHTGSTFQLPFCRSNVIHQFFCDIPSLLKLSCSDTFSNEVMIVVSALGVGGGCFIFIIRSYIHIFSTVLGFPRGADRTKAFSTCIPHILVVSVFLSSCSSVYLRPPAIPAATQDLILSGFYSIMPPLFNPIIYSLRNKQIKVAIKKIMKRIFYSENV
Summary of the method: as §1

OR14I1 (Homo sapiens) = target: T16, OR14I1 (Homo sapiens) (UniProt A6ND48)
T16 sequence (whole entry): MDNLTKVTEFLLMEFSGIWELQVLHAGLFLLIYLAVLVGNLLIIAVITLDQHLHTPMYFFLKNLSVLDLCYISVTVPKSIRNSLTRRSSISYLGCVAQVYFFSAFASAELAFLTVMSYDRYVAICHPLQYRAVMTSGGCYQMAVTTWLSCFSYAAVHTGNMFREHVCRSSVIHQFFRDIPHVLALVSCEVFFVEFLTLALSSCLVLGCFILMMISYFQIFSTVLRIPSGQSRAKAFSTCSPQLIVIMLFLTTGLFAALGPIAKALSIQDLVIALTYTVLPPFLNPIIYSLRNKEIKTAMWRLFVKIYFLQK
Summary of the method: as §1

OR14J1 (Homo sapiens) = target: T17, OR14J1 (Homo sapiens) (UniProt Q9UGF5)
T17 sequence (whole entry): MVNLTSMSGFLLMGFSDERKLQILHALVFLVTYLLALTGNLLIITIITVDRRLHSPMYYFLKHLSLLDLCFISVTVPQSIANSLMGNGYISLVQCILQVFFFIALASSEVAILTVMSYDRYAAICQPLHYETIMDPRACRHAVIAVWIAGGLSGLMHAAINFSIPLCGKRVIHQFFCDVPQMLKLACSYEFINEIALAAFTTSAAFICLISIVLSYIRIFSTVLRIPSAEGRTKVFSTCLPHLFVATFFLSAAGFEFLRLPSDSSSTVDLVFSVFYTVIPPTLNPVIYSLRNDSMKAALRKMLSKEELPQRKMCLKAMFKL
Summary of the method: as §1

OR14K1 (Homo sapiens) = target: T18, OR14K1 (Homo sapiens) (UniProt Q8NGZ2)
T18 sequence (whole entry): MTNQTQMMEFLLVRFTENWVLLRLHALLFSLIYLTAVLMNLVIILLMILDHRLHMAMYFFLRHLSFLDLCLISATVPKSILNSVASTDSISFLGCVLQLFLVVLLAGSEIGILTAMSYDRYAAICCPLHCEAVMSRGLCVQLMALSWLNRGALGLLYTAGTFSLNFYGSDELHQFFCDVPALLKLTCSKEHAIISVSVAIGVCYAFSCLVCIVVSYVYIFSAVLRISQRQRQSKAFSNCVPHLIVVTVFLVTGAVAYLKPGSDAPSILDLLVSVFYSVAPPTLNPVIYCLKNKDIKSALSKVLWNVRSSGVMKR
Summary of the method: as §1

Measured: odorant receptor agonist call

CCC=CCCC=CCO
inactive: OR1A1 (Homo sapiens)

CCCCCC(=O)C(C)C(C)=O (configuration not stated)
active: OR1A1 (Homo sapiens)
inactive: all other assays above

CCCC(S)CCOC(C)=O (configuration not stated)
active: OR1A1 (Homo sapiens)
inactive: all other assays above
